Test results taken from ChEMBL document CHEMBL3102784, “Salicylanilide diethyl phosphates: synthesis, antimicrobial activity and cytotoxicity” (Bioorg Med Chem, 2014).
In brackets after ≈: the same amount, converted by molar mass. Activity calls are given as the source filed them. The rule behind the calls is not given here.

Columns and labels:
[1] = system: Mycobacterium kansasii; experiment: Antimycobacterial activity against Mycobacterium kansasii My 235/80 after 7 days; type: functional; conditions: My 235/80, 168 h
In short: (§1)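 Micromethod MIC in Šula's semisynthetic medium at 37 °C. Compounds added in DMSO at 1000 down to 0.032 µmol/L. Isoniazid standard in sterile water at 0.5–250 µmol/L. Inocula: H37Rv 10^3, M. avium 10^5, M. kansasii 10^4. Read at 14 and 21 d, plus 7 d for M. kansasii.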

[2] = system: Staphylococcus epidermidis; experiment: Antibacterial activity against Staphylococcus epidermidis H 6966/08 after 24 hrs by broth microdilution method; type: functional; conditions: H 6966/08, 24 h
In short: (§2)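 Broth microdilution in Mueller–Hinton broth, compounds dissolved in DMSO, tested over a dilution series from 500 downward. MIC taken as ≥95% growth reduction (IC95) versus drug-free control. Benzylpenicillin comparator. Readings at 24 and 48 h.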

[3] = system: Trichosporon asahii; experiment: Antifungal activity against Trichosporon asahii 1188 after 24 hrs by broth microdilution method; type: functional; conditions: Trichosporon asahii, 1188, 24 h
In short: (§3)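 Broth microdilution in RPMI 1640 with glutamine, fluconazole as reference. For yeasts, MIC is ≥80% growth reduction (IC80) versus control. For filamentous fungi, the value is expressed as IC50. Readings at 24 and 48 h.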

[4] = system: Staphylococcus aureus; experiment: Antibacterial activity against Staphylococcus aureus CCM 4516/08 after 48 hrs by broth microdilution method; type: functional; conditions: CCM 4516/08, 48 h; in short: as §2
[5] = system: Nakaseomyces glabratus; experiment: Antifungal activity against Candida glabrata 20/I at 500 micromol/L after 24 to 48 hrs by broth microdilution method; type: functional, organism-based; in short: as §3
[6] = system: Mycobacterium tuberculosis; experiment: Antimycobacterial activity against Mycobacterium tuberculosis H37Rv My 331/88 after 14 days; type: functional; conditions: H37Rv My 331/88, 336 h; in short: as §1
[7] = system: Aspergillus fumigatus; experiment: Antifungal activity against Aspergillus fumigatus 231 after 24 hrs by broth microdilution method; type: functional; conditions: Aspergillus fumigatus, 231, 24 h; in short: as §3
[8] = system: Klebsiella pneumoniae; experiment: Antibacterial activity against ESBL-positive Klebsiella pneumoniae J 14368/08 at 500 micromol/L after 24 to 48 hrs by broth microdilution method; type: functional, organism-based; in short: as §2
[9] = system: Mycobacterium kansasii; experiment: Antimycobacterial activity against Mycobacterium kansasii 6509/96 after 7 days; type: functional; conditions: 6509/96, 168 h; in short: as §1
[10] = system: Trichophyton mentagrophytes; experiment: Antifungal activity against Trichophyton mentagrophytes 445 after 120 hrs by broth microdilution method; type: functional; conditions: Trichophyton mentagrophytes, 445, 120 h
In short: (§4)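 Filamentous dermatophyte tested by broth microdilution in RPMI 1640 with glutamine, fluconazole as reference. Value expressed as IC50 relative to growth control. Read at 72 and 120 h.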

[11] = system: Mycobacterium kansasii; experiment: Antimycobacterial activity against Mycobacterium kansasii 6509/96 after 14 days; type: functional; conditions: 6509/96, 336 h; in short: as §1
[12] = system: Lichtheimia corymbifera; experiment: Antifungal activity against Absidia corymbifera 272 after 24 hrs by broth microdilution method; type: functional; conditions: Lichtheimia corymbifera, 272, 24 h; in short: as §3
[13] = system: Escherichia coli; experiment: Antibacterial activity against Escherichia coli CCM 4517 at 500 micromol/L after 24 to 48 hrs by broth microdilution method; type: functional, organism-based; in short: as §2
[14] = system: Klebsiella pneumoniae; experiment: Antibacterial activity against Klebsiella pneumoniae D 11750/08 at 500 micromol/L after 24 to 48 hrs by broth microdilution method; type: functional, organism-based; in short: as §2
[15] = system: Pichia kudriavzevii; experiment: Antifungal activity against Candida krusei E28 after 24 hrs by broth microdilution method; type: functional; conditions: E28, 24 h; in short: as §3
[16] = system: Enterococcus sp.; experiment: Antibacterial activity against Enterococcus sp. J 14365/08 at 500 micromol/L after 24 to 48 hrs by broth microdilution method; type: functional, organism-based; in short: as §2
[17] = system: Mycobacterium tuberculosis; experiment: Antimycobacterial activity against Mycobacterium tuberculosis H37Rv My 331/88 after 21 days; type: functional; conditions: H37Rv My 331/88, 504 h; in short: as §1
[18] = system: Mycobacterium kansasii; experiment: Antimycobacterial activity against Mycobacterium kansasii 6509/96 after 21 days; type: functional; conditions: 6509/96, 504 h; in short: as §1
[19] = system: Candida albicans; experiment: Antifungal activity against Candida albicans ATCC 44859 after 48 hrs by broth microdilution method; type: functional; conditions: ATCC 44859, 48 h; in short: as §3
[20] = system: Aspergillus fumigatus; experiment: Antifungal activity against Aspergillus fumigatus 231 after 48 hrs by broth microdilution method; type: functional; conditions: Aspergillus fumigatus, 231, 48 h; in short: as §3
[21] = system: HepG2; experiment: Cytotoxicity against human HepG2 cells after 24 hrs by CellTiter assay; type: cell-based; conditions: HepG2, 24 h
In short: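 HepG2 cells (passage 27–33) in MEM with 10% FBS, L-glutamine and NEAA, seeded at 1×10^4 per well. Treated next day with compounds at 0.1–100 µM (or 0.1–25 µmol/L), triplicates, <1% DMSO, for 24 h at 37 °C, 5% CO2. MTS reagent added for 2 h, absorbance read at 490 nm. IC50 taken against untreated (100%) and 10% DMSO (0%) controls.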

[22] = system: Mycobacterium kansasii; experiment: Antimycobacterial activity against Mycobacterium kansasii My 235/80 after 21 days; type: functional; conditions: My 235/80, 504 h; in short: as §1
[23] = system: Mycobacterium avium; experiment: Antimycobacterial activity against isoniazid, rifampicin, ethambutol and ofloxacin-resistant Mycobacterium avium My 330/88 after 21 days; type: functional; conditions: My 330/88, 504 h; in short: as §1
[24] = system: Candida tropicalis; experiment: Antifungal activity against Candida tropicalis 156 at 500 micromol/L after 24 to 48 hrs by broth microdilution method; type: functional, organism-based; in short: as §3
[25] = system: Staphylococcus aureus; experiment: Antibacterial activity against methicillin-resistant Staphylococcus aureus H 5996/08 after 24 hrs by broth microdilution method; type: functional; conditions: H 5996/08, 24 h; in short: as §2
[26] = system: Trichophyton mentagrophytes; experiment: Antifungal activity against Trichophyton mentagrophytes 445 after 72 hrs by broth microdilution method; type: functional; conditions: Trichophyton mentagrophytes, 445, 72 h; in short: as §4
[27] = system: Trichosporon asahii; experiment: Antifungal activity against Trichosporon asahii 1188 after 48 hrs by broth microdilution method; type: functional; conditions: Trichosporon asahii, 1188, 48 h; in short: as §3
[28] = system: Pseudomonas aeruginosa; experiment: Antibacterial activity against Pseudomonas aeruginosa CCM 1961 at 500 micromol/L after 24 to 48 hrs by broth microdilution method; type: functional, organism-based; in short: as §2
[29] = system: Candida albicans; experiment: Antifungal activity against Candida albicans ATCC 44859 after 24 hrs by broth microdilution method; type: functional; conditions: ATCC 44859, 24 h; in short: as §3
[30] = system: Staphylococcus aureus; experiment: Antibacterial activity against Staphylococcus aureus CCM 4516/08 after 24 hrs by broth microdilution method; type: functional; conditions: CCM 4516/08, 24 h; in short: as §2
[31] = system: Mycobacterium kansasii; experiment: Antimycobacterial activity against Mycobacterium kansasii My 235/80 after 14 days; type: functional; conditions: My 235/80, 336 h; in short: as §1
[32] = system: Staphylococcus aureus; experiment: Antibacterial activity against methicillin-resistant Staphylococcus aureus H 5996/08 after 48 hrs by broth microdilution method; type: functional; conditions: H 5996/08, 48 h; in short: as §2
[33] = system: Pichia kudriavzevii; experiment: Antifungal activity against Candida krusei E28 after 48 hrs by broth microdilution method; type: functional; conditions: E28, 48 h; in short: as §3
[34] = system: Mycobacterium avium; experiment: Antimycobacterial activity against isoniazid, rifampicin, ethambutol and ofloxacin-resistant Mycobacterium avium My 330/88 after 14 days; type: functional; conditions: My 330/88, 336 h; in short: as §1
[35] = system: Lichtheimia corymbifera; experiment: Antifungal activity against Absidia corymbifera 272 after 48 hrs by broth microdilution method; type: functional; conditions: Lichtheimia corymbifera, 272, 48 h; in short: as §3
[36] = system: Staphylococcus epidermidis; experiment: Antibacterial activity against Staphylococcus epidermidis H 6966/08 after 48 hrs by broth microdilution method; type: functional; conditions: H 6966/08, 48 h; in short: as §2

| Compound | MIC [1] [µM] | MIC95 [2] [µM] | MIC80 [3] [µM] | MIC95 [4] [µM] | Activity [5] | MIC [6] [µM] | MIC50 [7] [µM] | Activity [8] | MIC [9] [µM] | MIC50 [10] [µM] | MIC [11] [µM] | MIC50 [12] [µM] | Activity [13] | Activity [14] | MIC80 [15] [µM] | Activity [16] | MIC [17] [µM] | MIC [18] [µM] | MIC80 [19] [µM] | MIC50 [20] [µM] | also measured |
| --- | --- | --- | --- | --- | --- | --- | --- | --- | --- | --- | --- | --- | --- | --- | --- | --- | --- | --- | --- | --- | --- |
| CCOP(=O)(OCC)Oc1ccc(Cl)cc1C(=O)Nc1cccc(Br)c1 | 4 (≈ 1.85 µg/mL) | 15.6 (≈ 7.23 µg/mL) | > 500 | 31.2 (≈ 14.5 µg/mL) | inactive | 4 (≈ 1.85 µg/mL) | > 500 | inactive | 8 (≈ 3.7 µg/mL) | 15.6 (≈ 7.23 µg/mL) | 8 (≈ 3.7 µg/mL) | > 500 | inactive | inactive | > 500 | inactive | 4 (≈ 1.85 µg/mL) | 8 (≈ 3.7 µg/mL) | > 500 | > 500 | IC50 [21]: 1810 nM; MIC [22]: 8 µM (≈ 3.7 µg/mL); MIC [23]: 16 µM (≈ 7.4 µg/mL); Activity [24]: inactive; MIC95 [25]: 31.2 µM (≈ 14.5 µg/mL); MIC50 [26]: 15.6 µM (≈ 7.23 µg/mL); MIC80 [27]: > 500 µM; Activity [28]: inactive; MIC80 [29]: > 500 µM; MIC95 [30]: 15.6 µM (≈ 7.23 µg/mL); MIC [31]: 8 µM (≈ 3.7 µg/mL); MIC95 [32]: 62.5 µM (≈ 28.9 µg/mL); MIC80 [33]: > 500 µM; MIC [34]: 16 µM (≈ 7.4 µg/mL); MIC50 [35]: > 500 µM; MIC95 [36]: 31.2 µM (≈ 14.5 µg/mL) |
| CCOP(=O)(OCC)Oc1ccc(Cl)cc1C(=O)Nc1ccc(Br)cc1 | 4 (≈ 1.85 µg/mL) | 125 (≈ 57.8 µg/mL) | > 500 | 125 (≈ 57.8 µg/mL) | inactive | 2 (≈ 0.925 µg/mL) | > 500 | inactive | 4 (≈ 1.85 µg/mL) | 250 (≈ 116 µg/mL) | 8 (≈ 3.7 µg/mL) | > 500 | inactive | inactive | > 500 | inactive | 2 (≈ 0.925 µg/mL) | 8 (≈ 3.7 µg/mL) | > 500 | > 500 | IC50 [21]: 1560 nM; MIC [22]: 8 µM (≈ 3.7 µg/mL); MIC [23]: 8 µM (≈ 3.7 µg/mL); Activity [24]: inactive; MIC95 [25]: > 500 µM; MIC50 [26]: 250 µM (≈ 116 µg/mL); MIC80 [27]: > 500 µM; Activity [28]: inactive; MIC80 [29]: > 500 µM; MIC95 [30]: 125 µM (≈ 57.8 µg/mL); MIC [31]: 8 µM (≈ 3.7 µg/mL); MIC95 [32]: > 500 µM; MIC80 [33]: > 500 µM; MIC [34]: 8 µM (≈ 3.7 µg/mL); MIC50 [35]: > 500 µM; MIC95 [36]: 125 µM (≈ 57.8 µg/mL) |
